# Measurements taken from ChEMBL document CHEMBL3414514, “Synthesis and pharmacological evaluation of novel bisindole derivatives bearing oximes moiety: identification of novel proapoptotic agents” (Eur J Med Chem, 2015).
# Calls of active or inactive are those of the source. The rule behind the calls is not given here.
# Legend:
# T-24 [1] = assay: Induction of apoptosis in human T24 cells assessed as late apoptotic cells at 20 uM after 24 hrs by annexin-V-FITC/propidium iodide staining-based flow cytometry (reference value: 2.08%); assay type: functional
# T-24 [2] = assay: Induction of apoptosis in human T24 cells assessed as necrotic cells at 20 uM after 24 hrs by annexin-V-FITC/propidium iodide staining-based flow cytometry (reference value: 1.66%); assay type: functional
# T-24 [3] = assay: Induction of apoptosis in human T24 cells assessed as increase in intracellular ROS level at 5 to 20 uM after 24 hrs by DCFH/DA staining-based fluorescence microscopic analysis; assay type: functional, cell-based
# [4] = Induction of apoptosis in human T24 cells assessed as caspase-3 upregulation after 24 hrs by qRT-PCR analysis; assay type: functional, cell-based; conditions: T-24
# Method in brief: (§1)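 T24 cells treated at […] for 24 h before RNA extraction. SYBR Green qRT-PCR with 500 nM primers: 2 min at 50 C, 10 min at 95 C, then 40 cycles of 15 s at 95 C and 1 min at 60 C. Expression by the ΔCt method against actin, normalized to untreated cells; run in triplicate.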
# [5] = Induction of apoptosis in human T24 cells assessed as caspase-9 upregulation after 24 hrs by qRT-PCR analysis; assay type: functional, cell-based; conditions: T-24; method in brief: as §1
# [6] = Induction of apoptosis in human T24 cells assessed as Bcl2 upregulation after 24 hrs by qRT-PCR analysis; assay type: functional, cell-based; conditions: T-24; method in brief: as §1
# [7] = Induction of apoptosis in human T24 cells assessed as tp53 upregulation after 24 hrs by qRT-PCR analysis; assay type: functional, cell-based; conditions: T-24
# [8] = Induction of apoptosis in human T24 cells assessed as caspase-8 upregulation at IC50 after 24 hrs by qRT-PCR analysis relative to control; assay type: functional, cell-based; conditions: T-24
# [9] = Induction of apoptosis in human T24 cells assessed as AIF upregulation at IC50 after 24 hrs by qRT-PCR analysis relative to control; assay type: functional, cell-based; conditions: T-24
# [10] = Induction of apoptosis in human T24 cells assessed as caspase-9 upregulation at IC50 after 24 hrs by qRT-PCR analysis relative to control; assay type: functional, cell-based; conditions: T-24
# T-24 [11] = assay: Induction of apoptosis in human T24 cells assessed as cytochrome C accumulation in cytosol at 20 uM after 6 to 24 hrs by Western blotting analysis; assay type: functional, cell-based
# [12] = Cell cycle arrest in human T24 cells assessed as accumulation at G1 phase at 10 uM after 48 hrs by Rnase A/propidium iodide staining-based flow cytometry (reference value: 34.43%); assay type: functional; conditions: T-24
# Method in brief: (§2)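 T24 cells exposed to […] for 48 h, washed with ice-cold PBS, then fixed and permeabilized overnight in ice-cold 70% ethanol. RNase A (100 mg/mL) treatment at 37 C for 30 min, then PI staining (1 mg/mL) in the dark at 4 C for 30 min. Flow cytometry gave the percentage of cells in G1, S and G2 phase.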
# [13] = Cell cycle arrest in human T24 cells assessed as accumulation at S phase at 10 uM after 48 hrs by Rnase A/propidium iodide staining-based flow cytometry (reference value: 62%); assay type: functional; conditions: T-24; method in brief: as §2
# [14] = Cell cycle arrest in human T24 cells assessed as reduction in Cyclin E level after 24 hrs by Western blotting analysis; assay type: functional, cell-based; conditions: T-24
# Method in brief: (§3)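 T24 cells treated at […] for 24 h and lysed in ice-cold RIPA buffer with protease inhibitors and NaF. Protein measured by Bradford; 30 micrograms per lane run on 12% SDS-PAGE and transferred to PVDF. Blocked 2 h at room temperature, primary antibody overnight at 4 C, HRP secondary (1:2000) 1 h, chemiluminescence detection.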
# [15] = Cell cycle arrest in human T24 cells assessed as reduction in Cyclin D1 level after 24 hrs by Western blotting analysis; assay type: functional, cell-based; conditions: T-24; method in brief: as §3
# [16] = Cell cycle arrest in human T24 cells assessed as increase in p53 level after 24 hrs by Western blotting analysis; assay type: functional, cell-based; conditions: T-24; method in brief: as §3
# [17] = Cell cycle arrest in human T24 cells assessed as increase in p16 level after 24 hrs by Western blotting analysis; assay type: functional, cell-based; conditions: T-24; method in brief: as §3
# [18] = Cell cycle arrest in human T24 cells assessed as alteration in cyclin A level at 5 to 20 uM after 24 hrs by Western blotting analysis; assay type: functional, cell-based; conditions: T-24
# NCI-H460 = assay: Cytotoxicity against human NCI-H460 cells after 2 days by MTT assay; assay type: functional, cell-based; conditions: NCI-H460, 48 h
# Method in brief: (§4)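 Cells grown in medium with 10% heat-inactivated FBS at 37 C under 5% CO2. Compounds dissolved in medium with 1% DMSO; controls received 1% DMSO. After 2 days, MTT (10 mg/mL) added for 4 h, formazan dissolved in DMSO and absorbance read at 570/630 nm. Survival taken relative to negative control; IC50 by Bliss method (n = 5), at least three independent experiments.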
# [19] = Cytotoxicity against human SKOV3 cells after 2 days by MTT assay; assay type: functional, cell-based; conditions: SK-OV-3, 48 h; method in brief: as §4
# T-24 [20] = assay: Induction of apoptosis in human T24 cells assessed as reduction in cellular volume after 24 hrs by Hoechst 33258 staining-based fluorescence microscopic analysis relative to control; assay type: functional, cell-based
# Method in brief: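 T24 cells on cover slips exposed 24 h at 5, 10 and 20 µM, with untreated cells as control. Fixed in 4% paraformaldehyde for 10 min, washed with PBS and stained with Hoechst 33258 for 5 min. Nuclei were viewed by fluorescence microscopy at 350 nm excitation and 460 nm emission.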
# T-24 [21] = assay: Induction of apoptosis in human T24 cells assessed as membrane blebbing at 5 to 20 uM after 24 hrs by AO/EB staining-based fluorescence microscopic analysis relative to control; assay type: functional, cell-based
# Method in brief: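 T24 cells seeded at 5 × 10^4 cells/mL on cover slips. Medium was replaced with fresh medium containing 10% FBS and compound at 5, 10 or 20 µM for 24 h. Cover slips were inverted onto AO/EB stain and viewed by fluorescence microscopy. Live cells score uniform green, early apoptotic green-yellow, late apoptotic orange, and necrotic orange without condensed chromatin. Untreated cells served as control.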
# T-24 [22] = assay: Induction of apoptosis in human T24 cells assessed as cell budding at 5 to 20 uM after 24 hrs by AO/EB staining-based fluorescence microscopic analysis relative to control; assay type: functional
# T-24 [23] = assay: Induction of apoptosis in human T24 cells assessed as loss of mitochondrial membrane potential at 5 to 20 uM after 24 hrs by JC-1 staining-based fluorescence microscopic analysis relative to control; assay type: functional, cell-based
# Method in brief: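 T24 cells exposed 24 h at 5, 10 and 20 µM, then given an equal volume of JC-1 staining solution at 37 °C for 20 min and rinsed twice with PBS. Monomer (green, 515–545 nm) and aggregate (red, 570–600 nm) emissions were viewed by fluorescence microscopy. Depolarization was read as a rise in the green/red ratio against untreated control.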
# T-24 [24] = assay: Induction of apoptosis in human T24 cells assessed as necrotic cells at 5 uM after 24 hrs by annexin-V-FITC/propidium iodide staining-based flow cytometry (reference value: 1.66%); assay type: functional
# T-24 [25] = assay: Induction of apoptosis in human T24 cells assessed as viable cells at 5 uM after 24 hrs by annexin-V-FITC/propidium iodide staining-based flow cytometry (reference value: 93.5%); assay type: functional; conditions: T-24, 24 h, read-out: Activity
# T-24 [26] = assay: Induction of apoptosis in human T24 cells assessed as early apoptotic cells at 20 uM after 24 hrs by annexin-V-FITC/propidium iodide staining-based flow cytometry (reference value: 2.74%); assay type: functional
compound,measurement,setting,value
COc1ccc2c(c1)/C(=N\O)C(c1c[nH]c3ccc(OC)cc13)=N2,Activity,T-24 [1],7.13%
same,Activity,T-24 [2],2.07%
same,Activity,T-24 [3],Active
same,Activity,[4],Dose-dependent effect
same,Activity,[5],Dose-dependent effect
same,Activity,[6],Dose-dependent effect
same,Activity,[7],Dose-dependent effect
same,fold change (FC),[8],8.03
same,fold change (FC),[9],4.47
same,fold change (FC),[10],27.1
same,Activity,T-24 [11],Active
same,Activity,[12],57%
same,Activity,[13],37.5%
same,Activity,[14],Dose-dependent effect
same,Activity,[15],Dose-dependent effect
same,Activity,[16],Dose-dependent effect
same,Activity,[17],Dose-dependent effect
same,Activity,[18],inactive
same,IC50,NCI-H460,9.83 µM
same,IC50,[19],12.5 µM
same,Activity,T-24 [20],Dose-dependent effect
same,Activity,T-24 [21],Active
same,Activity,T-24 [22],Active
same,Activity,T-24 [23],Active
same,Activity,T-24 [24],1.18%
same,viability at 5 µM,T-24 [25],85.9%
same,Activity,T-24 [26],32.7%
